For 5 molecules, MIC results are on record in ChEMBL document CHEMBL1157295, “Polyacylated oligosaccharides from medicinal Mexican morning glory species as antibacterials and inhibitors of multidrug resistance in Staphylococcus aureus” (2006).

What all share (assay type): functional
Assay [1] deals with Staphylococcus aureus. Put plainly: Antimicrobial activity against TetK multidrug efflux pump possessing Staphylococcus aureus XU-212 by standard microdilution method. The essentials: (§1)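 Broth microdilution per NCCLS guidelines, at least in duplicate, in cation-adjusted Mueller-Hinton broth (20 mg/L Ca2+, 10 mg/L Mg2+). Strains were grown first on nutrient agar. Inoculum of 5 × 10^5 cfu was set in 0.9% saline against a McFarland standard. Compounds were dissolved in DMSO and given as 2-fold serial dilutions, final 1–512 µg/mL, with at most 3.125% v/v DMSO. MIC is the lowest concentration showing no visible growth.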

Assay [2] deals with Mycobacterium tuberculosis. Nature of the assay: Antimicrobial activity against Mycobacterium tuberculosis.
In assay [3] the test system is Staphylococcus aureus. Put plainly: Antimicrobial activity against epidemic methicillin-resistant Staphylococcus aureus 15 by standard microdilution method. A digest of the protocol:
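Broth microdilution following NCCLS guidelines, at least in duplicate, against EMRSA-15 (mecA) precultured on nutrient agar. Medium was cation-adjusted Mueller-Hinton broth with 20 mg/L Ca2+ and 10 mg/L Mg2+. Inoculum was 5 × 10^5 cfu in 0.9% saline, set against a McFarland standard. Compounds were dissolved in DMSO (final ≤3.125% v/v) and tested at 1–512 µg/mL in 2-fold series. MIC was the lowest concentration with no visible growth.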

For assay [4], the system named is Staphylococcus aureus. Put plainly: Antimicrobial activity against Staphylococcus aureus ATCC 25923 by standard microdilution method. A digest of the protocol: as §1
Assay [5] concerns Staphylococcus aureus. Nature of the assay: Antimicrobial activity against Staphylococcus aureus ATCC 6538.

SMILES strings stand for the structures. In brackets after ≈: the same amount, converted by molar mass.

Consider `CCCCC[C@H]1CCCCCCCCCC(=O)O[C@H]2[C@H](O)[C@@H](CO)O[C@@H](O[C@H]3[C@H](O1)O[C@H](C)[C@H](O)[C@@H]3O)[C@@H]2O[C@@H]1O[C@@H](C)[C@H](OC(=O)[C@@H](C)CC)[C@@H](O[C@@H]2O[C@@H](C)[C@H](O)[C@@H](O)[C@H]2O)[C@H]1OC(=O)[C@@H](C)CC` [TRICOLORIN A], for which the minimal inhibitory concentration (MIC) was determined as 8 µg/mL (≈ 7.82 µM) against Staphylococcus aureus [1]; 16 µg/mL (≈ 15.6 µM) in assay [2]; 4 µg/mL (≈ 3.91 µM) in the assay on Staphylococcus aureus [3]; 16 µg/mL (≈ 15.6 µM) with Staphylococcus aureus [4]; 1 µg/mL (≈ 0.977 µM) in the assay with Staphylococcus aureus [5].

As to `CCCCC[C@H]1CCCCCCCCCC(=O)O[C@H]2[C@H](O)[C@@H](CO)O[C@@H](O[C@H]3[C@H](O1)O[C@H](C)[C@H](O)[C@@H]3O)[C@@H]2O[C@@H]1O[C@@H](C)[C@H](OC(=O)C(C)C)[C@@H](O[C@@H]2O[C@@H](C)[C@H](O)[C@@H](O)[C@H]2O)[C@H]1OC(=O)[C@@H](C)CC` [TRICOLORIN B], the MIC in the assay on Staphylococcus aureus [1] was 16 µg/mL (≈ 15.9 µM); in assay [2], 16 µg/mL (≈ 15.9 µM); in the assay on Staphylococcus aureus [3], 16 µg/mL (≈ 15.9 µM); in the assay with Staphylococcus aureus [4] it was 32 µg/mL (≈ 31.7 µM); in the assay with Staphylococcus aureus [5], 1 µg/mL (≈ 0.991 µM).

For `CCCCC[C@H]1CCCCCCCCCC(=O)O[C@H]2[C@H](O)[C@@H](CO)O[C@@H](O[C@H]3[C@H](O1)O[C@H](C)[C@H](O)[C@@H]3O)[C@@H]2O[C@@H]1O[C@@H](C)[C@H](OC(=O)[C@H](C)[C@@H](C)O)[C@@H](O[C@@H]2O[C@@H](C)[C@H](O)[C@@H](O)[C@H]2O)[C@H]1OC(=O)[C@@H](C)CC` [TRICOLORIN C], the MIC was 16 µg/mL (≈ 15.4 µM) in the assay with Staphylococcus aureus [1]; 16 µg/mL (≈ 15.4 µM) in assay [2]; 32 µg/mL (≈ 30.8 µM) in the assay with Staphylococcus aureus [3]; 32 µg/mL (≈ 30.8 µM) against Staphylococcus aureus [4]; 1 µg/mL (≈ 0.962 µM) against Staphylococcus aureus [5].

`CCCCC[C@H]1CCCCCCCCCC(=O)OC[C@H]2O[C@@H](O[C@H]3[C@H](O1)O[C@H](C)[C@H](O)[C@@H]3O)[C@H](O[C@@H]1O[C@@H](C)[C@H](OC(=O)[C@@H](C)CC)[C@@H](O[C@@H]3O[C@@H](C)[C@H](O)[C@@H](O)[C@H]3O)[C@H]1OC(=O)[C@@H](C)CC)[C@@H](O)[C@@H]2O` [TRICOLORIN D]: the MIC was found to be 32 µg/mL (≈ 31.3 µM) against Staphylococcus aureus [1]; 16 µg/mL (≈ 15.6 µM) in assay [2]; 32 µg/mL (≈ 31.3 µM) with Staphylococcus aureus [3]; 16 µg/mL (≈ 15.6 µM) in the assay with Staphylococcus aureus [4]; 1 µg/mL (≈ 0.977 µM) in the assay on Staphylococcus aureus [5].

With `CCCCC[C@H]1CCCCCCCCCC(=O)O[C@H]2[C@H](O)[C@@H](CO)O[C@@H](O[C@H]3[C@H](O1)O[C@H](C)[C@@H](O)[C@@H]3O)[C@@H]2O[C@@H]1O[C@@H](C)[C@H](OC(=O)[C@@H](C)CC)[C@@H](O[C@@H]2O[C@@H](C)[C@H](O)[C@@H](O)[C@H]2O)[C@H]1OC(=O)[C@@H](C)CC` [TRICOLORIN E], the MIC was 8 µg/mL (≈ 7.82 µM) with Staphylococcus aureus [1]; 16 µg/mL (≈ 15.6 µM) in assay [2]; 8 µg/mL (≈ 7.82 µM) against Staphylococcus aureus [3]; 16 µg/mL (≈ 15.6 µM) against Staphylococcus aureus [4]; 1 µg/mL (≈ 0.977 µM) with Staphylococcus aureus [5].
